The values that follow come from paper PMC7918756 (The Journal of Experimental Medicine, 2021).

Series [1] deals with HASMCs (human primary bronchial smooth muscle cells). In words: impedance-based HASMC contraction assay. It is filed as cell-based.
For series [2], the target named is cynomolgus (cyno) monkey TRPA1 (Macaca fascicularis, UniProt A0A2K5VSJ1). In words: CHO cell line FLIPR Ca2+ assay, CA-evoked. It counts as cell-based.
The target of series [3] is mouse TRPA1 (Mus musculus, UniProt Q8BLA8). In words: CHO cell line FLIPR Ca2+ assay, CA-evoked. It is filed as cell-based. In short, it runs like this:
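Mouse TRPA1-expressing CHO cells, fluorescent Ca2+ dye loaded, were exposed 10 min to a test compound concentration series and then challenged with cinnamaldehyde. Peak fluorescence responses were used to derive concentration-dependent inhibition.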

The target in series [4] is guinea pig TRPA1 (Cavia porcellus, UniProt H0VJD1). In words: CHO cell line FLIPR Ca2+ assay, CA-evoked. It counts as cell-based.
Series [5] concerns the target dog TRPA1 (Canis lupus familiaris, UniProt A0A8I3Q1Q7). In words: CHO cell line FLIPR Ca2+ assay, CA-evoked. It is filed as cell-based.
The target in series [6] is human TRPV1 (Homo sapiens, UniProt Q8NER1). In words: Ca2+ responses evoked by 30 nM capsaicin. It is filed as cell-based.
For series [7], the target named is human TRPM8 (Homo sapiens, UniProt Q7Z2W7). In words: Ca2+ responses evoked by 50 μM menthol. It counts as cell-based.
In series [8] the target is T1, human TRPC6 (Homo sapiens, UniProt Q9Y210).
T1 sequence (Q9Y210 1-931): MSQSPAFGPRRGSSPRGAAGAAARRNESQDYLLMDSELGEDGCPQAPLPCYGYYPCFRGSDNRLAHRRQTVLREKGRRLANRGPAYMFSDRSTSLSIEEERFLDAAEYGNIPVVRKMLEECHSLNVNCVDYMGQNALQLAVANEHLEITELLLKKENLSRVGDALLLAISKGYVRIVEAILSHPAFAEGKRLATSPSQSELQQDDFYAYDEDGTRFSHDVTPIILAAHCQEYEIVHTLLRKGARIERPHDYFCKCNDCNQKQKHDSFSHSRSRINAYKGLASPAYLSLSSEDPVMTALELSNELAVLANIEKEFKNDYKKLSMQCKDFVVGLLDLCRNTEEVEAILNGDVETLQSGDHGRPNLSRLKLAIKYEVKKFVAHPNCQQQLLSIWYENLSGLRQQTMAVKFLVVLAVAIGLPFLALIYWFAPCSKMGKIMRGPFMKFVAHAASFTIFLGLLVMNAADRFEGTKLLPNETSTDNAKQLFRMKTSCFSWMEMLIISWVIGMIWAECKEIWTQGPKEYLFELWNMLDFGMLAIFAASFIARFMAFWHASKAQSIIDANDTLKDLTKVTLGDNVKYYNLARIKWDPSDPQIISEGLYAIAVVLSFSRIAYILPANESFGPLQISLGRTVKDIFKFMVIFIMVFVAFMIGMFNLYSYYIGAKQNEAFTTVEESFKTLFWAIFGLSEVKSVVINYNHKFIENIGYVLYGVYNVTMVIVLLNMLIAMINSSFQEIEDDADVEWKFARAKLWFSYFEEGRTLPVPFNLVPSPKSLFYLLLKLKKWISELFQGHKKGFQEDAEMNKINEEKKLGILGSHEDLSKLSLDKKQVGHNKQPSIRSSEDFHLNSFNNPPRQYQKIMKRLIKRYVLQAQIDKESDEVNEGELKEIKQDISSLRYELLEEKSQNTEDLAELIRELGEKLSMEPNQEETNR
In words: membrane potential assay using 75 μM carbochol. It counts as cell-based.

Series [9] relates to HASMCs. In words: calcium imaging, AITC-induced calcium flux in primary cells. It is filed as cell-based, human. The following applies: HASMCs treated with TRPA1 agonist AITC. In short, it runs like this:
(§1)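 Cells were imaged 15–24 h after plating, with fluorescence sampled at 0.5 Hz. TRPA1 activity was evoked by perfusing saline containing 50 µM AITC.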
(In general: A change in cytosolic calcium serves as a functional read-out for many receptors and channels.)

Series [10] relates to HLFs. The description is as above. It is filed as cell-based, human. The following applies: HLFs treated with TRPA1 agonist AITC. In short, it runs like this: as §1
The nature of series [11]: MDCK permeability. It counts as in vitro ADME, canine. The settings on record: dog. In short, it runs like this: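 MDCK cells were seeded at 2.5 × 10^5 cells/ml and grown 4 d at 37°C, 5% CO2. Medium was DMEM/Earle's balanced salt solution with 10% FBS, renewed on day 2 and the day before the assay.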
Series [12] has as its system cross-species hepatocytes. In words: hepatocyte metabolic stability, cross-species summary. It counts as in vitro ADME. In a few lines:
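Test compound at 1 µM was incubated with pooled cryopreserved hepatocytes from female CD-1 mouse, male Sprague-Dawley rat, male beagle dog, male cynomolgus monkey and mixed-gender human.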

A short description of series [13]: IV/PO PK, summary across preclinical species. It counts as in vivo.
The subject of series [14] is rats. In words: AITC-induced vascular leakage. The settings on record: rats, 1, 3 and 10 mg/kg, 3 h before topical AITC. It counts as in vivo, rat. In a few lines: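 Rats dosed 3 h beforehand were given 2% Evans blue i.v. (saline, 2.5 ml/kg) under isoflurane. Then 25 µl 20% AITC went on one ear and mineral oil on the other. Ear thickness was measured. At 20 min after AITC, dye was extracted in formamide (24 h, 65°C) and read at 620 nm.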

Series [15] concerns rats. In words: OVA challenge model of asthma in rats. It counts as in vivo, rat. The settings on record: oral. In short, it runs like this:
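Sensitised Brown Norway rats were challenged from day 28 with aerosolised 2% OVA in PBS, 30 min daily for 4 consecutive days. Vehicle or test compound was gavaged 3 h before each challenge; dexamethasone 5 mg/kg orally was the positive control. BALF was collected 24 h after the final treatment, eight rats per group.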

Series [16] relates to guinea pigs. In words: OVA challenge model of asthma in guinea pigs. It is filed as in vivo, guinea pig. The settings on record: single oral administration of 70 mg/kg. In short, it runs like this: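 Hartley guinea pigs were immunised i.p. on days 0 and 7 with 100 mg OVA plus 80 mg alum in PBS. On day 28 they were challenged with nebulised 0.1% OVA in PBS for 30 min. Vehicle or test compound was given by gavage 3 h before challenge. Animals were euthanised 24 h later, with aortic blood taken for PK.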

Series [17] concerns rats. In words: AITC-induced dermal blood flow. It is filed as in vivo, rat. The settings on record: oral 3 or 10 mg/kg, 3 h before AITC skin challenge. In short, it runs like this:
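Rats dosed orally 3 h before imaging with 0, 3.0 or 10.0 mg/kg test compound in 85% MCT / 15% DMSO. Topical AITC skin challenge. Dermal blood flow recorded by laser speckle contrast imaging. Traces normalised to fold-change by subtracting and dividing by the mean baseline DBF before AITC. DBF rise-time and maximal level assessed.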

The subject of series [18] is guinea pigs. In words: AITC-induced dermal blood flow. It counts as in vivo, guinea pig. The settings on record: oral 5, 15 or 45 mg/kg, 3.5 h before AITC skin challenge. In short, it runs like this: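 Female Hartley guinea pigs, 5 wk old, were dosed orally with 0, 5, 15 or 45 mg/kg test compound in 85% MCT/15% DMSO, 3.5 h before topical AITC. Dermal blood flow was imaged by laser speckle contrast imaging. Traces were normalised to fold-change against the mean pre-AITC baseline.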

Series [19] concerns rats. In words: AITC-induced nocifensive behavior in rats. It counts as in vivo, rat. In a few lines: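 Rats pretreated with test compound at the indicated doses, then given intraplantar AITC. Nocifensive behaviour scored as flinching plus hind paw–directed licking and biting. Data reported as mean ± SEM.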
Series [20] can be described thus: Phase 1 SAD study, plasma PK. It counts as in vivo, human. The settings on record: healthy volunteers, dose increased from 75 mg to 600 mg. In short, it runs like this: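 Healthy volunteers in single-ascending-dose cohorts, randomised 6 test compound : 2 placebo, dosed fasted at 25, 75, 200 or 600 mg. Blood sampled before dose and at multiple time points after dose. Plasma concentrations measured by validated analytical methods.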

Series [21] relates to healthy volunteers. In words: Phase 1 SAD study, safety and tolerability. It is filed as in vivo, human. The settings on record: single oral dose 25-600 mg. In short, it runs like this: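 Healthy volunteers received a single oral dose, fasted, randomised 6 active:2 placebo per cohort at 25, 75, 200 or 600 mg. Safety and tolerability was the primary outcome. Escalation targeted about two- to threefold exposure increases, decided after review of safety and PK data up to 72 h post-dose.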

Series [22] has as its system healthy volunteers. In words: Phase 1 SAD study, AITC skin challenge. It counts as in vivo, human. In short, it runs like this: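 Randomised, double-blind, single ascending oral dose study in fasted healthy volunteers: six active and two placebo per cohort, at 25, 75, 200 or 600 mg (tablets). AITC skin challenge was at 3 h (25 mg), 8 h (75 mg) or 6 h (200/600 mg) post-dose. DBF was recorded by LSCI from 2 min before to 21 min after AITC. Pain and itch were rated 0–10 at 2–20 min. DBF AUC0–10 min and maximal scores were compared with pooled placebo (Dunnett's); plasma concentrations were measured by validated bioanalysis.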

cynomolgus (cyno) monkey TRPA1, sequence (A0A2K5VSJ1 26-1144): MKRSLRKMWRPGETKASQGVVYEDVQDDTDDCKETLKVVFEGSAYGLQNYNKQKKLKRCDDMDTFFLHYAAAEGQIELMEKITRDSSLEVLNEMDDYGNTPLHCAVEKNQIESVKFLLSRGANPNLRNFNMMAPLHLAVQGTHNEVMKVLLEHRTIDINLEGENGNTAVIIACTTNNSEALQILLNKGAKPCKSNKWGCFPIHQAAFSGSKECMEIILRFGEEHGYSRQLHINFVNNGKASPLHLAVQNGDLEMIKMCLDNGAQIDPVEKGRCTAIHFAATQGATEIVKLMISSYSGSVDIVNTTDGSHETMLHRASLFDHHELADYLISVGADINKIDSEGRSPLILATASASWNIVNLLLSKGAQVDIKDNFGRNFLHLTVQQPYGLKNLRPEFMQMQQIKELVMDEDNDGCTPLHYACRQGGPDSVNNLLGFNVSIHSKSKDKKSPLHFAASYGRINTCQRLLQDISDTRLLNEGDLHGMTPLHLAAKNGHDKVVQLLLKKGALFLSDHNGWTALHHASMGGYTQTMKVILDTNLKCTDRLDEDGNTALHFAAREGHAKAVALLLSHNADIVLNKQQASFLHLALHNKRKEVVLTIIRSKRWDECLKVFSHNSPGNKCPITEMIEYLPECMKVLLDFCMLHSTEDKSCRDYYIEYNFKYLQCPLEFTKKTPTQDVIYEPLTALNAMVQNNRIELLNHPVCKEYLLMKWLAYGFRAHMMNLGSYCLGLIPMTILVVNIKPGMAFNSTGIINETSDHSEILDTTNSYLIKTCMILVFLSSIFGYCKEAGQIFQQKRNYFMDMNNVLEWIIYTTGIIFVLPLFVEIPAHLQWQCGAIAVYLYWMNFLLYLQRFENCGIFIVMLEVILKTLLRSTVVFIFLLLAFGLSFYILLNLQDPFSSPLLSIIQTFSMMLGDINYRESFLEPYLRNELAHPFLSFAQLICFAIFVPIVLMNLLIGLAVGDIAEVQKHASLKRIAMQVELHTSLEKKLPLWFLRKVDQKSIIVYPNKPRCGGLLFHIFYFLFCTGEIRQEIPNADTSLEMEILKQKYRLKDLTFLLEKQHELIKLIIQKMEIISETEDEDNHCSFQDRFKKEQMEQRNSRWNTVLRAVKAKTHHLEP
mouse TRPA1, sequence (Q8BLA8 whole entry): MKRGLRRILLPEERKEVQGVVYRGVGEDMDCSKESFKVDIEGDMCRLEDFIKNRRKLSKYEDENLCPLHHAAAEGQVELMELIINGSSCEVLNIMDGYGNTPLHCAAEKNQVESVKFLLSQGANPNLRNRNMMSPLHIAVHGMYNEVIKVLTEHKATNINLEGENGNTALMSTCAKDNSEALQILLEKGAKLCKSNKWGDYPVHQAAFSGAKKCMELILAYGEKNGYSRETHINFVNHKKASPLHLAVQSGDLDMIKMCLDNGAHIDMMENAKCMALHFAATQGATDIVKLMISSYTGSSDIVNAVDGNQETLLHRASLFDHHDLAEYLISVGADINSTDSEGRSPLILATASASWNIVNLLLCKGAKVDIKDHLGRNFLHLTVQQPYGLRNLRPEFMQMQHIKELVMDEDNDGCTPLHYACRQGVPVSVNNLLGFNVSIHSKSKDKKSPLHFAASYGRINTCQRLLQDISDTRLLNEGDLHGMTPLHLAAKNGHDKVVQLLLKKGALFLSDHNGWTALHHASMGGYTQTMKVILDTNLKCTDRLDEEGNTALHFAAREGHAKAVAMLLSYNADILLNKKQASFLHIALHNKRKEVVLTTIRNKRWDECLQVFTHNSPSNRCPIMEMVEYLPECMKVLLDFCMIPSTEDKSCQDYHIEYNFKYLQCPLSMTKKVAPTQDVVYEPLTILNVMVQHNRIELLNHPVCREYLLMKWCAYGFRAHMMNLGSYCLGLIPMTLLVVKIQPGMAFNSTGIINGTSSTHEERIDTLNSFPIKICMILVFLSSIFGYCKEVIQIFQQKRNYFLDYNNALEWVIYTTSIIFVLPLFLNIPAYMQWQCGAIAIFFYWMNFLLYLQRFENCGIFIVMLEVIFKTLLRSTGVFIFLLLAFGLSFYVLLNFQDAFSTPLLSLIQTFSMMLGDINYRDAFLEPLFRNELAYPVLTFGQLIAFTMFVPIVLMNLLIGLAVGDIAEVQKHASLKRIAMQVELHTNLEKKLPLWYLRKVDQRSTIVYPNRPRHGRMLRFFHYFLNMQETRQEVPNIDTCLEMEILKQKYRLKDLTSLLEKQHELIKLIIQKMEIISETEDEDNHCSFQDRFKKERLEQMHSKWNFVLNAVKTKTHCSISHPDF
human TRPV1, sequence (Q8NER1 whole entry): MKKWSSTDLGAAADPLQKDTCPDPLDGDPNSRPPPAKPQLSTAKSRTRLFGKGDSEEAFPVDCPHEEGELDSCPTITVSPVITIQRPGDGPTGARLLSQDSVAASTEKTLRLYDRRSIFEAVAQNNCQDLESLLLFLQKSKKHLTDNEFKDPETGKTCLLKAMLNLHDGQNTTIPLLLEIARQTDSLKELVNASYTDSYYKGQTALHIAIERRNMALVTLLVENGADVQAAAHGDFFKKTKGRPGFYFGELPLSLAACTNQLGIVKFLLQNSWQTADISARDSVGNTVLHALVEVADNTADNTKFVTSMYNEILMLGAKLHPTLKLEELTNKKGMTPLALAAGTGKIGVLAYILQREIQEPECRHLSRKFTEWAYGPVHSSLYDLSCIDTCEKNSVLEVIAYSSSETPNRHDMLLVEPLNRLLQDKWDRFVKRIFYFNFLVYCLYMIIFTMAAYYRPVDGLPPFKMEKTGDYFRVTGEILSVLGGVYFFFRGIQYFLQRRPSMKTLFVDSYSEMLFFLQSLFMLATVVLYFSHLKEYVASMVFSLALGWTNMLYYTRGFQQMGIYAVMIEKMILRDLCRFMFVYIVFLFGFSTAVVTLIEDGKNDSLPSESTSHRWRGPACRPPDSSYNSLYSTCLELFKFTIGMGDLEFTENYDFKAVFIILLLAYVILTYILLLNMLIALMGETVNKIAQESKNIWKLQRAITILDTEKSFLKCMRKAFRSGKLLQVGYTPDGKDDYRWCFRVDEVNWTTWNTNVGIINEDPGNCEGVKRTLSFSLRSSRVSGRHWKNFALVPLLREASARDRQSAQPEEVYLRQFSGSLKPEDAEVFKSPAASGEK
human TRPM8, sequence (Q7Z2W7 whole entry): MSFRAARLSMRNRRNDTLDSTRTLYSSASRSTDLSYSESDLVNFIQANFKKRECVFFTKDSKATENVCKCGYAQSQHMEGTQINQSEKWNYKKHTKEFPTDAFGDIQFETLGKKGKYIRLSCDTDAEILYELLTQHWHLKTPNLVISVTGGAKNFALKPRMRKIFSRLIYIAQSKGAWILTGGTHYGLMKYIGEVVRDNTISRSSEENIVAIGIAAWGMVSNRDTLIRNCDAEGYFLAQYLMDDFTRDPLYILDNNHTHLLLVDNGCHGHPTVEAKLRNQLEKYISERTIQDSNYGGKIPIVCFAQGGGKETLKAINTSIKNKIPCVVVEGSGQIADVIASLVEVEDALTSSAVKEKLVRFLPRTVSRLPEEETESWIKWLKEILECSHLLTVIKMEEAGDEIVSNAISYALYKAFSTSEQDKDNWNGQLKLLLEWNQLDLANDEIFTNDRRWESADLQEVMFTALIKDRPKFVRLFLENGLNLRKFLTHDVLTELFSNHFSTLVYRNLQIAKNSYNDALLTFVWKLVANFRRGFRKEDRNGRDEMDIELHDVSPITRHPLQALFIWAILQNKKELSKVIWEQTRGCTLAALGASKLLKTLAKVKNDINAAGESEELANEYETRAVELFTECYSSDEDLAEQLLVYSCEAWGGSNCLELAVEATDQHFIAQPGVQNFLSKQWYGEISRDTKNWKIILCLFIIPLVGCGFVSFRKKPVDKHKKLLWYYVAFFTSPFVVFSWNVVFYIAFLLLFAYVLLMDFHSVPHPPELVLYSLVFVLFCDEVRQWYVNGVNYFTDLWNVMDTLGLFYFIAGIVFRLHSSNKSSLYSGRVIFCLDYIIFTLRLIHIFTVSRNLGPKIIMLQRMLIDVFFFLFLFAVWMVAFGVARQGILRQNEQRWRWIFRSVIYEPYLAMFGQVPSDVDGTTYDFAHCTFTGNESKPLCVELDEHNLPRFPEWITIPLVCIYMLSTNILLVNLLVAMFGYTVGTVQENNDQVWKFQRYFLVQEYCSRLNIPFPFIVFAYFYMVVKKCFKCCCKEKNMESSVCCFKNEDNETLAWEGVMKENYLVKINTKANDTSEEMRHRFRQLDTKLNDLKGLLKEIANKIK

As to `CCC(=N\O)/C(C)=C/c1ccc(F)cc1` [A-967079, reference compound], the “times less potent than GDC-0334” value in series [1] (HASMC contraction assay (Fig. 2 C)) is recorded as about 500 times.
As usually defined, the IC50 is the point on the concentration scale where inhibition reaches its midpoint. In general, Papp A→B refers to the apparent permeability from the apical to the basolateral side of a cell layer. For `C[C@H]1[C@H](F)C[C@@H](C(=O)NCc2cc(-c3cnc(C(F)(F)F)nc3)ncc2C(F)(F)F)N1S(=O)(=O)c1ccc(F)cc1` [GDC-0334, (2S,4R,5S)-4-fluoro-1-(4-fluorophenylsulfonyl)-5-methyl-N-((5-(trifluoromethyl)-2-(2-(trifluoromethyl)pyrimidin-5-yl)pyridin-4-yl)methyl)pyrrolidine-2-carboxamide], the IC50 is 3.6 nM in series [2]; 2.7 nM in [3]; 11.1 nM in series [4]; 102 nM in series [5]; over 10000 nM in series [6]; over 10000 nM in [7]. Further, the IC50 was over 10000 nM in series [8] and 1.8 nM in series [1] (Homo sapiens, HASMC, read-out: HASMC contraction IC50). In addition, the “effect on AITC-induced calcium flux” value in series [9] and in [10] was “inhibited calcium flux” in each case. In [11], the Papp A→B at 180 min, 10 µM is 18.9 ×10⁻⁶ cm/s. In series [12], the “metabolite stability in cross-species hepatocytes” value is listed as “moderate to high”. Besides, the clearances entry in series [13] is “low to moderate”. Also, in series [14], the “Evans blue perfusion (AITC-induced vascular leakage)” value is listed as “Dose-dependent reductions”. Further, the “substance P (SP) in BALF after OVA challenge” value in [15] is “significantly blunted an increase”. Further, in [16], the “BALF infiltrates to the airways” value is “significantly reduced BALF infiltrates”. Besides, the “AITC-induced DBF” value in [17] was “Dose-dependent decreases in the DBF rise-times and maximal levels”; in series [18], “dose-dependent reduction”. The AITC-induced nocifensive behavior entry in [19] (3-mg/kg dose) is reported as “suppression comparable to that of Trpa1^−/− rats”; in [19] (pretreatment, indicated doses), “reduced AITC-induced nocifensive behavior in a dose-dependent manner”. For the same compound, the “exposures (Cmax, AUC0–24h, AUC0–72h) vs dose” value in series [20] is given as “Approximately dose-proportional increases”. For the same compound, in series [21], the “TEAEs thought to be related to treatment” value is “one case of mild headache”. The “serious TEAEs” value in [21] is on record as “no serious treatment-emergent AEs”. The tolerability entry in [21] was “well tolerated with only mild or moderate adverse events”. The “AITC-induced pain and itch” value in series [22] (healthy volunteers dosed with 600 mg) is recorded as “near-complete inhibition”; in series [22] (healthy volunteers, 25-600 mg vs placebo, verbal rating 0–10) it was “dose dependently reduced”. Also, the “DBF response to the AITC skin challenge” value in [22] (healthy volunteers, AITC challenge 3–8 h after oral dosing) is on record as “strong PD effect”. The “free plasma concentration with near-complete inhibition of AITC-induced DBF” value in [22] (healthy volunteers, free plasma) is over 4.92 nM. In series [22] (healthy volunteers, total plasma), the “plasma concentration with near-complete inhibition of AITC-induced DBF” value was over 250 ng/mL.
